From ChEMBL document CHEMBL1125286, “Zatosetron, a potent, selective, and long-acting 5HT3 receptor antagonist: synthesis and structure-activity relationships” (J Med Chem, 1992)

How the values were obtained:
[1] = target: T1, Serotonin 3 (5-HT3) receptor (Rattus norvegicus) (UniProt P35563+Q9JJ16); assay: 5-hydroxytryptamine 3 receptor antagonistic activity was measured by the inhibition of 5H+ T-induced bradycardia after iv administration of 1 ug/kg dose in urethane-anesthetized rats; assay type: functional, organism-based
Outline: (§1)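 Urethane-anesthetized rats. First 5HT challenge 30 μg/kg iv gives a transient bradycardia. Once heart rate is back at steady state (≤5 min), test compound or saline goes in via the femoral vein. 5HT 30 μg/kg iv is repeated 15 min later. % inhibition is the difference between first and second bradycardia at peak, each animal its own control. Means ± SEM, groups of 3–16 rats.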

[2] = target: T1, Serotonin 3 (5-HT3) receptor (Rattus norvegicus); assay: 5-hydroxytryptamine 3 receptor antagonistic activity measured by inhibition of 5-HT-induced bradycardia (iv administration 10 ug/kg dose in urethane-anesthetized rats); assay type: functional, organism-based; outline: as §1
[3] = target: T1, Serotonin 3 (5-HT3) receptor (Rattus norvegicus); assay: 5-hydroxytryptamine 3 receptor antagonistic activity was measured by the inhibition of 5H+ T-induced bradycardia after iv administration of 3 ug/kg dose in urethane-anesthetized rats; assay type: functional, organism-based
Outline: (§2)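 Urethane-anesthetized rats; antagonist or saline given iv via femoral vein after heart rate settled (≤5 min) from an initial 5HT challenge (30 µg/kg iv). 5HT was given again 15 min later. Peak bradycardia measured, each rat its own control; % inhibition = difference between first and second responses. Groups of 3–16 rats, means ± SEM.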

[4] = target: T1, Serotonin 3 (5-HT3) receptor (Rattus norvegicus); assay: 5-hydroxytryptamine 3 receptor antagonistic activity was measured by the inhibition of 5H+ T-induced bradycardia after po administration of 100 ug/kg dose in urethane-anesthetized rats; assay type: functional, organism-based
Outline: (§3)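 Fasted rats dosed by gavage (5 mL/kg) with compound or distilled-water vehicle. Urethane anesthesia and surgical preparation 15–20 min before challenge. 5HT 0.03 mg/kg iv given 1 h after dosing. Peak bradycardia is compared with vehicle-treated controls. Means ± SEM, groups of 3–11 rats.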

[5] = target: T1, Serotonin 3 (5-HT3) receptor (Rattus norvegicus); assay: 5-hydroxytryptamine 3 receptor antagonistic activity was measured by the inhibition of 5H+ T-induced bradycardia after po administration of 1000 ug/kg dose in urethane-anesthetized rats; assay type: functional, organism-based; outline: as §3
[6] = target: T1, Serotonin 3 (5-HT3) receptor (Rattus norvegicus); assay: Inhibition of 5-HT-induced bradycardia by 5-hydroxytryptamine 3+; assay type: functional
[7] = target: T1, Serotonin 3 (5-HT3) receptor (Rattus norvegicus); assay: Compound was tested for the inhibition of 5-HT-induced bradycardia after peroral administration of 0.3 mg/kg at 0.5 hours in urethane-anesthetized rats; assay type: functional, organism-based; parameters: dose 0.3 mg/kg; details: at 0.3 mg/kg
Outline: (§4)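 Duration study. Antagonist or vehicle is given by oral gavage to conscious rats. Rats are then urethane-anesthetized, surgically prepared and challenged with 5HT 0.03 mg/kg iv at the stated time after dosing. Peak inhibition of bradycardia is measured against vehicle-treated controls. Means ± SEM, groups of 3–11 rats.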

[8] = target: T1, Serotonin 3 (5-HT3) receptor (Rattus norvegicus); assay: Compound was tested for the inhibition of 5-HT-induced bradycardia after peroral administration of 0.3 mg/kg at 1 hour in urethane-anesthetized rats; assay type: functional, organism-based; parameters: dose 0.3 mg/kg; details: at 0.3 mg/kg; outline: as §4
[9] = target: T1, Serotonin 3 (5-HT3) receptor (Rattus norvegicus); assay: Compound was tested for the inhibition of 5-HT-induced bradycardia after peroral administration of 0.3 mg/kg at 3 hours in urethane-anesthetized rats; assay type: functional, organism-based; parameters: dose 0.3 mg/kg; details: at 0.3 mg/kg; outline: as §4
[10] = target: T1, Serotonin 3 (5-HT3) receptor (Rattus norvegicus); assay: Compound was tested for the inhibition of 5-HT-induced bradycardia after peroral administration of 0.3 mg/kg at 6 hours in urethane-anesthetized rats; assay type: functional, organism-based; parameters: dose 0.3 mg/kg; details: at 0.3 mg/kg; outline: as §4
[11] = tested on: Serotonin 3 receptor (Cavia porcellus); assay: In vitro binding affinity was measured for 5-hydroxytryptamine 3 receptor in the guinea pig ileum.
[12] = target: T1, Serotonin 3 (5-HT3) receptor (Rattus norvegicus); assay: Compound was tested for the inhibition of 5-HT-induced bradycardia after peroral administration in urethane-anesthetized rats
[13] = target: T1, Serotonin 3 (5-HT3) receptor (Rattus norvegicus); assay: Compound was tested for the inhibition of 5-HT-induced bradycardia after peroral administration of 0.03 mg/kg at 1 hour in urethane-anesthetized rats; assay type: functional, organism-based; parameters: dose 0.03 mg/kg; details: at 0.03 mg/kg; outline: as §4
[14] = target: T1, Serotonin 3 (5-HT3) receptor (Rattus norvegicus); assay: Compound was tested for the inhibition of 5-HT-induced bradycardia after peroral administration of 0.03 mg/kg at 3 hours in urethane-anesthetized rats; assay type: functional, organism-based; parameters: dose 0.03 mg/kg; details: at 0.03 mg/kg; outline: as §4
[15] = target: T1, Serotonin 3 (5-HT3) receptor (Rattus norvegicus); assay: Compound was tested for the inhibition of 5-HT-induced bradycardia after peroral administration of 0.03 mg/kg at 6 hours in urethane-anesthetized rats; assay type: functional, organism-based; parameters: dose 0.03 mg/kg; details: at 0.03 mg/kg; outline: as §4
[16] = target: T1, Serotonin 3 (5-HT3) receptor (Rattus norvegicus); assay: 5-hydroxytryptamine 3 receptor antagonistic activity as inhibition of 5-HT-induced bradycardia after iv administration of 100 ug/kg dose in urethane-anesthetized rats; assay type: functional, organism-based; outline: as §1
[17] = target: T1, Serotonin 3 (5-HT3) receptor (Rattus norvegicus); assay: Compound was tested for the inhibition of 5-HT-induced bradycardia after intravenous administration of 1 ug/kg dose in urethane-anesthetized rats; assay type: functional, organism-based; outline: as §2
[18] = target: T1, Serotonin 3 (5-HT3) receptor (Rattus norvegicus); assay: Compound was tested for the inhibition of 5-HT-induced bradycardia after peroral administration of 10 mg/kg at 1 hour in urethane-anesthetized rats; assay type: functional, organism-based; parameters: dose 10 mg/kg; details: at 10 mg/kg; outline: as §4
[19] = target: T1, Serotonin 3 (5-HT3) receptor (Rattus norvegicus); assay: Compound was tested for the inhibition of 5-HT-induced bradycardia after peroral administration of 1000 ug/kg dose in urethane-anesthetized rats; assay type: functional, organism-based; outline: as §3
[20] = target: T1, Serotonin 3 (5-HT3) receptor (Rattus norvegicus); assay: Compound was tested for the inhibition of 5-HT-induced bradycardia after peroral administration of 10 mg/kg at 3 hours in urethane-anesthetized rats; assay type: functional, organism-based; parameters: dose 10 mg/kg; details: at 10 mg/kg; outline: as §4

## CC1Cc2cc(Cl)cc(C(=O)OC3CC4CCC(C3)N4C)c2O1 (stereo not given)
[1]
  inhibition: 5.6%
[2]
  inhibition: 69%
[3]
  inhibition: 50.8%
[4]
  inhibition: 33.1%
[5]
  inhibition: 94.7%
[6]
  ED50: 0.0042 mg/kg
[7]
  inhibition: 92.6%
[8]
  inhibition: 66.2%
[9]
  inhibition: 60.5%
[10]
  inhibition: 0%
[11]
  -Log KB: 7.88
[12]
  ED50: 0.179 mg/kg

## CN1[C@@H]2CC[C@H]1C[C@@H](OC(=O)c1cc(Cl)cc3c1OC(C)(C)C3)C2
[2]
  inhibition: 82.7%
[3]
  inhibition: 19.3%
[6]
  ED50: 0.0046 mg/kg
[13]
  inhibition: 86.2%
[14]
  inhibition: 58%
[15]
  inhibition: 20.6%
[11]
  -Log KB: 7.92
[12]
  ED50: 0.0088 mg/kg

## Cc1cc2c(c(C(=O)OC3CC4CCC(C3)N4C)c1)OC(C)C2 (stereo not given)
[2]
  inhibition: 66.7%
[16]
  inhibition: 78.2%
[3]
  inhibition: 14.4%
[17]
  inhibition: 3.3%
[6]
  ED50: 0.0126 mg/kg
[18]
  inhibition: 74.8%
[19]
  inhibition: 11.6%
[20]
  inhibition: 0%
[11]
  -Log KB: 7.32
[12]
  ED50: 5.17 mg/kg
